# Activity calls are given as the source filed them. The calls are words filed in the database; no cut-off is given here.
# Tests used:
# [1] = molecular target: T1, Protein polybromo-1 (Homo sapiens, UniProt Q86U86); assay: Binding affinity to human PB1 isoform 4 expressed in BL21 (DE3)-R3-BirA cells assessed as change in melting temperature at 10 uM by sypro-orange dye-based differential scanning fluorimetric analysis; format: cell-based
# In short: (§1)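 Thermal shift (DSF) screen of bromodomain proteins with compound at 10 μM; binding read as change in melting temperature (Tm shift).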
# [2] = molecular target: T1, Protein polybromo-1; assay: Binding affinity to human PB1 isoform 5 expressed in BL21 (DE3)-R3-BirA cells assessed as change in melting temperature at 10 uM by sypro-orange dye-based differential scanning fluorimetric analysis; format: cell-based; in short: as §1
# [3] = molecular target: T2, SWI/SNF-related matrix-associated actin-dependent regulator of chromatin subfamily A member 4 (Homo sapiens, UniProt P51532); assay: Binding affinity to human SMARCA4 expressed in BL21 (DE3)-R3-BirA cells assessed as change in melting temperature at 10 uM by sypro-orange dye-based differential scanning fluorimetric analysis; format: cell-based; in short: as §1
# [4] = molecular target: T1, Protein polybromo-1; assay: Binding affinity to human PB1 isoform 2 expressed in BL21 (DE3)-R3-BirA cells assessed as change in melting temperature at 10 uM by sypro-orange dye-based differential scanning fluorimetric analysis; format: cell-based; in short: as §1
# [5] = molecular target: T1, Protein polybromo-1; assay: Binding affinity to human PB1 isoform 3 expressed in BL21 (DE3)-R3-BirA cells assessed as change in melting temperature at 10 uM by sypro-orange dye-based differential scanning fluorimetric analysis; format: cell-based; in short: as §1
# [6] = molecular target: T3, SWI/SNF-related matrix-associated actin-dependent regulator of chromatin subfamily A member 2 (Homo sapiens, UniProt P51531); assay: Binding affinity to human SMARC2A expressed in BL21 (DE3)-R3-BirA cells assessed as change in melting temperature at 10 uM by sypro-orange dye-based differential scanning fluorimetric analysis; format: cell-based; in short: as §1
# [7] = molecular target: T3, SWI/SNF-related matrix-associated actin-dependent regulator of chromatin subfamily A member 2; assay: Binding affinity to human SMARC2B expressed in BL21 (DE3)-R3-BirA cells assessed as change in melting temperature at 10 uM by sypro-orange dye-based differential scanning fluorimetric analysis; format: cell-based; in short: as §1
# [8] = molecular target: T1, Protein polybromo-1; assay: Inhibition of chromatin binding to full length GFP-tagged PB1 expressed in human U2OS cells assessed as acceleration of FRAP half-recovery time at 1 uM incubated for 1 hr in presence of SAHA by FRAP assay; format: cell-based
# In short: (§2)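 U2OS cells transfected with full-length GFP-PB1 and treated with SAHA to induce hyperacetylation. Mutant controls were PB1 N263A (second bromodomain) and N707F (fifth bromodomain). Read-out is FRAP half-recovery time (t½) from individual recovery curves, at least 20 cells per group, reported as mean ± SEM. Compared against WT with 2.5 μM SAHA.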
# [9] = Half life in PBS at pH 7.4 at 20 degC; format: ADME; conditions: buffer
# [10] = molecular target: T2, SWI/SNF-related matrix-associated actin-dependent regulator of chromatin subfamily A member 4; assay: Binding affinity to human SMARCA4 expressed in BL21 (DE3)-R3-BirA cells by isothermal titration calorimetry
# [11] = molecular target: T1, Protein polybromo-1; assay: Binding affinity to human PB1 isoform 2 expressed in BL21 (DE3)-R3-BirA cells by isothermal titration Calorimetry
# In short: (§3)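 Absolute binding affinity measured by isothermal titration calorimetry on the bromodomain protein.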
# [12] = molecular target: T1, Protein polybromo-1; assay: Binding affinity to human PB1 isoform 5 expressed in BL21 (DE3)-R3-BirA cells by isothermal titration calorimetry; in short: as §3
# [13] = molecular target: T3, SWI/SNF-related matrix-associated actin-dependent regulator of chromatin subfamily A member 2; assay: Binding affinity to human SMARCA2 expressed in BL21 (DE3)-R3-BirA cells by isothermal titration calorimetry
# [14] = tested on: 786-0; assay: Antiproliferative activity against human 786-0 cells at 0.1 to 10 uM incubated for 24 to 72 hrs by MTT assay; format: functional, cell-based
# In short: (§4)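 Clear cell renal carcinoma lines (786-O with wild-type PB1 expression; Rcc4 with PB1 downregulation) treated with compound; proliferation read-out.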
# [15] = tested on: C2C12; assay: Inhibition of differentiation in mouse C2C12 cells assessed as shortening of myotubes with lower nuclei at 500 nM to 50 uM by HRP-peroxidase-based immunocytochemistry relative to control; format: functional, cell-based
# In short: (§5)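 C2C12 myoblasts grown with compound through differentiation, normally seen within 48 hours. Scored by cell fusion into myotubes (myotube length, nuclei per myotube) and MyHC expression relative to controls; myogenin monitored as an early marker.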
# [16] = tested on: C2C12; assay: Inhibition of differentiation in mouse C2C12 cells assessed as suppression of MyHC expression at 5 uM by HRP-peroxidase-based immunocytochemistry; format: functional, cell-based; in short: as §5
# [17] = tested on: C2C12; assay: Cytotoxicity against mouse C2C12 cells assessed as cell death at 100 uM after 72 hrs by MTT assay; format: cell-based; conditions: c2c12, 72 h
# [18] = tested on: C3H 10T1/2; assay: Inhibition of differentiation of mouse C3H10T1/2 cells to adipocytes assessed as lipid accumulation at 5 uM by oil red O staining-based assay; format: functional, cell-based
# In short: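 C3H10T1/2 mesenchymal cells induced to differentiate to adipocytes with an adipogenic cocktail in the presence of compound; lipid droplet accumulation visualised by Oil Red O staining.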
# [19] = tested on: C2C12; assay: Cytotoxicity against mouse C2C12 cells assessed as cell viability up to 50 uM after 72 hrs by MTT assay; format: cell-based; conditions: c2c12, 72 h
# [20] = molecular target: T3, SWI/SNF-related matrix-associated actin-dependent regulator of chromatin subfamily A member 2; assay: Inhibition of chromatin binding to full length GFP-tagged wild type SMARCA2 expressed in human U2OS cells assessed as acceleration of FRAP half-recovery time incubated for 1 hr in presence of SAHA by FRAP assay; format: cell-based
# In short: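 U2OS cells transfected with GFP-SMARCA2 (WT) and treated with SAHA to induce hyperacetylation, with compound given at several doses. The mutant control was GFP-SMARCA2 N1464F (acetyl-lysine-recognising asparagine).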
# [21] = Cytotoxicity against mouse C3H10T1/2 cells assessed as cell viability up to 50 uM after 72 hrs by MTT assay; format: cell-based; conditions: c3h 10t1/2, 72 h
# [22] = tested on: RCC4; assay: Antiproliferative activity against human RCC4 cells at 0.1 to 10 uM incubated for 24 to 72 hrs by MTT assay; format: functional, cell-based; in short: as §4
# [23] = molecular target: T1, Protein polybromo-1; assay: Inhibition of chromatin binding to full length GFP-tagged PB1 expressed in human U2OS cells assessed as acceleration of FRAP half-recovery time at 100 nM incubated for 1 hr in presence of SAHA by FRAP assay; format: cell-based; in short: as §2
# [24] = Cytotoxicity against mouse C3H10T1/2 cells assessed as cell death at 100 uM after 72 hrs by MTT assay; format: cell-based; conditions: c3h 10t1/2, 72 h
# T2 sequence (P51532 whole entry, canonical isoform): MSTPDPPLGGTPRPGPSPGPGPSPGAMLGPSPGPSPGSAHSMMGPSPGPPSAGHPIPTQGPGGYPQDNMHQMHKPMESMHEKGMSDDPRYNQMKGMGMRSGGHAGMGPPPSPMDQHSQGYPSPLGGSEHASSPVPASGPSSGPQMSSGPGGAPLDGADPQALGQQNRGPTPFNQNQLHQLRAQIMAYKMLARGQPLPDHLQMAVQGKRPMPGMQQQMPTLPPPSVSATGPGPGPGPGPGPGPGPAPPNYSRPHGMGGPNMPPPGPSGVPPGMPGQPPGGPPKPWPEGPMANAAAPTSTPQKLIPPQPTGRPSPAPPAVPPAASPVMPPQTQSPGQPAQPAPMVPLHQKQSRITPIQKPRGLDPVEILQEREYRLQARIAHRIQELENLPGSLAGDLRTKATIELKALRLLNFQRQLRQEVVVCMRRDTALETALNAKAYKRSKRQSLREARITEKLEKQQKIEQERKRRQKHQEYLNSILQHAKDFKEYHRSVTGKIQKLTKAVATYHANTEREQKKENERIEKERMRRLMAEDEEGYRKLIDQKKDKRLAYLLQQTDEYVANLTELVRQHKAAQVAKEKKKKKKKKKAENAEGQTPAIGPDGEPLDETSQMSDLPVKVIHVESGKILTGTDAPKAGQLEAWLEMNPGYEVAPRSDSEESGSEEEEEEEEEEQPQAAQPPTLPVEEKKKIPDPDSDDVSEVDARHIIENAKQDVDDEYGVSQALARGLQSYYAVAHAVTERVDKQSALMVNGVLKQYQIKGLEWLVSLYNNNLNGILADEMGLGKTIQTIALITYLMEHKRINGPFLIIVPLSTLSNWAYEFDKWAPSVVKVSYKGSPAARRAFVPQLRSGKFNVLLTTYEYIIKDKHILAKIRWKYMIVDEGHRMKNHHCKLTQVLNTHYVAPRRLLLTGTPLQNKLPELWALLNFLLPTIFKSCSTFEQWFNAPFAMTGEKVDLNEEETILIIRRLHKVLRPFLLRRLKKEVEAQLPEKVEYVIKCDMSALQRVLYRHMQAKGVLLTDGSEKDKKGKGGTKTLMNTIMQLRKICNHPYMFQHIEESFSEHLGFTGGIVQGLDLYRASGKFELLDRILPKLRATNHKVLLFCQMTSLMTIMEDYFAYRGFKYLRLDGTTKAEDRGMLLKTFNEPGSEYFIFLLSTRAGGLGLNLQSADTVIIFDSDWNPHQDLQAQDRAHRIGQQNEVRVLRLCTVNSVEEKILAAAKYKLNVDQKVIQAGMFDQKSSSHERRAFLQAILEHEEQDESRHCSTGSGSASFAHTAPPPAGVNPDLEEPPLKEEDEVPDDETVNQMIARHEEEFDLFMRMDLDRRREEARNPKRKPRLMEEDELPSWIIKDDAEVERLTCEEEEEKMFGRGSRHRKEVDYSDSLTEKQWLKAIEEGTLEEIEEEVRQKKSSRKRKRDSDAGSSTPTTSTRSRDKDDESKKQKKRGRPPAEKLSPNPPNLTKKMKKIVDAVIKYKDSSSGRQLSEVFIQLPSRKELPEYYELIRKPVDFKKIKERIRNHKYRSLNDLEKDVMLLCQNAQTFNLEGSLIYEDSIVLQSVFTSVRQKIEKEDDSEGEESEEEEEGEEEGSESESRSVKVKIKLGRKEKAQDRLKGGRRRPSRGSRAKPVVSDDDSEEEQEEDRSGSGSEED
# T1 sequence (Q86U86 whole entry, canonical isoform): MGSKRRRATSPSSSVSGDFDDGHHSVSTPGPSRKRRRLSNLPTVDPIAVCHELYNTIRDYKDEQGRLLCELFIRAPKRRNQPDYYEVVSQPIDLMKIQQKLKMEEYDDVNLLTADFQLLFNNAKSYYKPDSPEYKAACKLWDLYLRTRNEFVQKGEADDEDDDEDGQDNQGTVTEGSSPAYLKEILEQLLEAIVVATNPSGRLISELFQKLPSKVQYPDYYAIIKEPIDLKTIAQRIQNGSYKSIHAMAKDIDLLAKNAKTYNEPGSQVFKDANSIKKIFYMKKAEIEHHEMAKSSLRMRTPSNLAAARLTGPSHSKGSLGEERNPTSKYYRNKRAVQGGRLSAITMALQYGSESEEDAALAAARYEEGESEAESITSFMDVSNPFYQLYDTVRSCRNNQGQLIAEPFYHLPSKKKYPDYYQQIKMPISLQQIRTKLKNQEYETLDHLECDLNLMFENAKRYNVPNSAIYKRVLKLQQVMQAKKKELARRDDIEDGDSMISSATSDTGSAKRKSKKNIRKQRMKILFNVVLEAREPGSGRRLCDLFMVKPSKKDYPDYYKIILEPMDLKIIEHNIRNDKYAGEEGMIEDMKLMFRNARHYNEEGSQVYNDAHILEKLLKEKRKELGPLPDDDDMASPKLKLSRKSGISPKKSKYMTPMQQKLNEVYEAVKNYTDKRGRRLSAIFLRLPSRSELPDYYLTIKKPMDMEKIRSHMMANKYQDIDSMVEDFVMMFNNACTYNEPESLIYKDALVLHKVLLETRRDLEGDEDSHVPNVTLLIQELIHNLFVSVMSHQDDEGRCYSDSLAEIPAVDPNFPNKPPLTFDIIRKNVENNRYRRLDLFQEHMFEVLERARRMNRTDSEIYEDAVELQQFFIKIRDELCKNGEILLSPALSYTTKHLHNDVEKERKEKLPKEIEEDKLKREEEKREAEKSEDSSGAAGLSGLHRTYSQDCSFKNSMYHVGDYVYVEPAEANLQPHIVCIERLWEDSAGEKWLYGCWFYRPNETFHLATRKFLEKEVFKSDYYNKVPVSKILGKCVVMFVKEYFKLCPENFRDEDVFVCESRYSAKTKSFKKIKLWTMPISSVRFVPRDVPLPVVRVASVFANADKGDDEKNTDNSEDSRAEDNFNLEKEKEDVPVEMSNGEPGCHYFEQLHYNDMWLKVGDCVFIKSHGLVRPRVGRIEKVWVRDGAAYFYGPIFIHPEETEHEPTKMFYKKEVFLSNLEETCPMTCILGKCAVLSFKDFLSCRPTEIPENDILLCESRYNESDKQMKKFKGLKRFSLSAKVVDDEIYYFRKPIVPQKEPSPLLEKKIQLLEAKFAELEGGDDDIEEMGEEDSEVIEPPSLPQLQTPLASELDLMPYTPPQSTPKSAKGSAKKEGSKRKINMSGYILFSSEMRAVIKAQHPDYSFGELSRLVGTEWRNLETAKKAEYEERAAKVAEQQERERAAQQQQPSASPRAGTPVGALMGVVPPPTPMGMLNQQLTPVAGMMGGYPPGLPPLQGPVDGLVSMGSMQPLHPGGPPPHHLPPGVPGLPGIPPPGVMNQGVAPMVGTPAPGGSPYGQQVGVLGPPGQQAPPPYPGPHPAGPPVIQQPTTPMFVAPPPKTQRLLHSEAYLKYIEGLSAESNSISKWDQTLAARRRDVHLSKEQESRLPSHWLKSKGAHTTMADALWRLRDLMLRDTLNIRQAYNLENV
# T3 sequence (P51531 whole entry): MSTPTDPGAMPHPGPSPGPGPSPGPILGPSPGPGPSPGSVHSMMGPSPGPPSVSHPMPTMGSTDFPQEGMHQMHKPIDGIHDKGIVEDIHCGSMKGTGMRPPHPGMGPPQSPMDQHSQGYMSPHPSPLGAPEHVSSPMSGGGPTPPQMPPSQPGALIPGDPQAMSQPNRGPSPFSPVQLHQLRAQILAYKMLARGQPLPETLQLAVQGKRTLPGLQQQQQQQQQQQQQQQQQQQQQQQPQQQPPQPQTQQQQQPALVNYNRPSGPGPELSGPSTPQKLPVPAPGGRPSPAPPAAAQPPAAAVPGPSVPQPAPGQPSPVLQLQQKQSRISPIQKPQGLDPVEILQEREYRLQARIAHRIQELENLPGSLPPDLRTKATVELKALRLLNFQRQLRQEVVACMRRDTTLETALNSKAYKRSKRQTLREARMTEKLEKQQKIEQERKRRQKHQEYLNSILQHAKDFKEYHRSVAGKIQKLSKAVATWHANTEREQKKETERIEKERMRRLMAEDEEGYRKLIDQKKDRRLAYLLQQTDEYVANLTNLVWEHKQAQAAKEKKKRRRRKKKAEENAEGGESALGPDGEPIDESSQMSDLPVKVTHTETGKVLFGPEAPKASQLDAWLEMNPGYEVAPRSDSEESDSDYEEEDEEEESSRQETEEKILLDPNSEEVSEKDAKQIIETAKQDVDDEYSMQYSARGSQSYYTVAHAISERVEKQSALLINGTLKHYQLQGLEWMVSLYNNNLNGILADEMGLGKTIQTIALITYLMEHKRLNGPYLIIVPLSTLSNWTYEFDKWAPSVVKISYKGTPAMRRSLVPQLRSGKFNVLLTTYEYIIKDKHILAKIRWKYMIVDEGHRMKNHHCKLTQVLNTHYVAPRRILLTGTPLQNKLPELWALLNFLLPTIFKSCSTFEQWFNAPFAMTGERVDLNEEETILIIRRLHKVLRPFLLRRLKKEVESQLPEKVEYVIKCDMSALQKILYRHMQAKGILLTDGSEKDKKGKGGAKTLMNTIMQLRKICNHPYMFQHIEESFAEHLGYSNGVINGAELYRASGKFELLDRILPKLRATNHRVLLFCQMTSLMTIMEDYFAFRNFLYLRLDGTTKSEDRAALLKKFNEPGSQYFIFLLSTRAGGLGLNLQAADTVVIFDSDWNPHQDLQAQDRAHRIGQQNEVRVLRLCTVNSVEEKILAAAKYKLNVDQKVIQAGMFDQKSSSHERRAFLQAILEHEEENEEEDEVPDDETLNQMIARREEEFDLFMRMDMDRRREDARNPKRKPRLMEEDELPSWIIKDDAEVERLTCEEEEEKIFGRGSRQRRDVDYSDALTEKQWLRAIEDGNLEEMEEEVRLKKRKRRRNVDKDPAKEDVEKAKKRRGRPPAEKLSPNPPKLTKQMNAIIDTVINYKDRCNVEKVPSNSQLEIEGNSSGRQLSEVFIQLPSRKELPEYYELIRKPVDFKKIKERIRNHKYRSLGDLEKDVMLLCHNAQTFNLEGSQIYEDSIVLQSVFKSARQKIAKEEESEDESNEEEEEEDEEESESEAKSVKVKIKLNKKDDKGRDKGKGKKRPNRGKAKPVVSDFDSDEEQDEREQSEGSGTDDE
SMILES,ΔTm [1] [°C],ΔTm [2] [°C],ΔTm [3] [°C],ΔTm [4] [°C],ΔTm [5] [°C],ΔTm [6] [°C],ΔTm [7] [°C],further results
O=C(/C=C/N1CCc2c(ccnc2N[C@H]2CC[C@H](O)CC2)C1)c1ccccc1O,0.4,8.3,6.1,2.5,1.1,5.4,2.4,
O=C(/C=C/N1CCN(c2cccc(OCc3ccncc3)n2)CC1)c1ccccc1O,1.3,7,7.5,0.9,0.7,7.4,3.7,
O=C(/C=C/N1CCC(c2cc[nH]n2)CC1)c1ccccc1O,1,6.9,6.3,3.2,1.8,8.2,3.9,
O=C(/C=C/N1CCN(c2ncccn2)CC1)c1ccccc1O,0.6,4.6,2.9,0.7,0.3,2.9,1.1,
C#CCNc1ccnc(N2C[C@H]3C[C@@H]2CN3/C=C/C(=O)c2cccc(OC)c2O)n1,,-0.4,0.7,,,0.7,-0.4,inhibition [8]: inactive
O=C(/C=C/N1CCc2c(ncn2Cc2ccccc2)C1)c1ccccc1O,1.6,8,5.3,4.6,1.9,5.8,3,
CC(C)(C)c1nc2c(n1CC1CC1)CCN(/C=C/C(=O)c1ccccc1O)C2,1.2,8,5.8,3.8,1.5,5.9,3.8,
O=C(/C=C/N1CC2CCC(CC2)C1)c1ccccc1O,2,6.6,3.8,5.2,3.3,5.1,2,
O=C(/C=C/N1CCc2c(ncnc2NC2CC2)C1)c1ccccc1O,2.4,9.1,7.7,6.7,3.5,,,t1/2 [9]: 20 h; Kd [10]: 0.049 µM; Kd [11]: 0.152 µM; Kd [12]: 0.028 µM
O=C(/C=C/N1CCCC1)c1ccccc1O,0.7,5.7,4.7,2.3,1.1,5.5,3,
CC(C)(C)OC(=O)N1CCN(/C=C/C(=O)c2ccccc2O)C2(CC2)C1,0.6,7.6,6.1,2.2,0.9,7.5,4.1,
CN(C)/C=C/C(=O)c1ccccc1O,0.7,4.9,3.3,2,0.5,4.8,2,
COc1cccc(C(=O)/C=C/N2CCCC2)c1O,0.3,0.4,0.7,0.1,0,0.7,-0.4,
O=C(/C=C/N1CCc2cn[nH]c2C1)c1ccccc1O,1.2,7.8,7,4.1,1.7,7.8,4.8,
CN(C)c1ncnc2c1CCN(/C=C/C(=O)c1ccccc1O)C2,1.2,5.1,3.4,3.5,1.3,4.1,2.2,
O=C(/C=C/N1[C@H]2CC[C@@H]1c1ncnc(NC3CC3)c1C2)c1ccccc1O,2.1,9.3,7.4,5.9,6.4,8.5,,Kd [13]: 0.0373 µM; Activity [14]: inactive; inhibition [15]: Active; inhibition [16]: Active; Activity [17]: 50%; inhibition [18]: Active; Activity [19]: Non-toxic; inhibition [20]: Dose-dependent effect; Activity [21]: Non-toxic; Activity [22]: inactive; inhibition [23]: inactive; inhibition [8]: Active; Activity [24]: 50%

# Reference: ChEMBL document CHEMBL3817768, “Identification of a Chemical Probe for Family VIII Bromodomains through Optimization of a Fragment Hit” (J Med Chem, 2016)
